pIC50: −log10 of the molar value.
Each compound was assayed against T1, Inosine-5'-monophosphate dehydrogenase (Pseudomonas aeruginosa (strain ATCC 15692 / DSM 22644 / CIP 104116 / JCM14847 / LMG 12228 / 1C / PRS 101 / PAO1)) (UniProt Q9HXM5) (assay: Inhibition of Pseudomonas aeruginosa IMPDH extracted form Escherichia coli BL21 (DE3)pDIA17 assessed as formation of NADH at 50 uM relative to control). Conditions: not given.
T1 sequence (whole entry): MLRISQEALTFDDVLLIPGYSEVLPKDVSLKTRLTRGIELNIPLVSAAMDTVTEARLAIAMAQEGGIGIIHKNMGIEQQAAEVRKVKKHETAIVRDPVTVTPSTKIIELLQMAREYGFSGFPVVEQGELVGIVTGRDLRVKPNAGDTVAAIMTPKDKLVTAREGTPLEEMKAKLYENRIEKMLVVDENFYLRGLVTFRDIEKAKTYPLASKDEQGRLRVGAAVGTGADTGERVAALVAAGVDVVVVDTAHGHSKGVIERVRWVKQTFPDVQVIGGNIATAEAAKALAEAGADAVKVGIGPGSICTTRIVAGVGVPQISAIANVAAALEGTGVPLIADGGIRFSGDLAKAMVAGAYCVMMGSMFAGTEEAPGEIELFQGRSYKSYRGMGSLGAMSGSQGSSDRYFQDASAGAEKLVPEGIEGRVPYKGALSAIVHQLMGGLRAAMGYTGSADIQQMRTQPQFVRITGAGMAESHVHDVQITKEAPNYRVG
In short: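 His-tagged wild-type IMPDH (E. coli, P. aeruginosa or S. aureus) made in E. coli BL21(DE3)/pDIA17, purified by metal-affinity then gel filtration. NADH formation followed at 340 nm, 30 °C, with 0.2 mM IMP, 0.4 mM NAD⁺, 0.2 mM MgATP, 2 mM MgCl₂. Buffers: pa Tris-HCl 50 mM pH 8; ec Tris-HCl 50 mM pH 8, KCl 50 mM; sa Na₂CO₃ 50 mM pH 9.2, KCl 20 mM. Compound at 50 μM; % inhibition vs compound-free activity.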

| Structure (SMILES) | inhibition [%] |
| --- | --- |
| CC(C)(NC(=O)NCc1ccccc1)c1cccc(-c2ccccc2)c1 | 16 |
| CCOC(=O)n1ccc(-c2cccc(C(C)(C)NC(=O)Nc3ccc(Cl)c([N+](=O)[O-])c3)c2)n1 | 98 |
| CC(C)(NC(=O)Nc1ccc(Cl)c([N+](=O)[O-])c1)c1cccc(-c2cn(C(c3ccccc3)(c3ccccc3)c3ccccc3)cn2)c1 | 35 |
| CC(C)(NC(=O)Nc1ccc(Cl)c([N+](=O)[O-])c1)c1cccc(-c2nccs2)c1 | 97 |
| CC(C)(NC(=O)NCc1ccccc1)c1cccc(-c2cccs2)c1 | 15 |

The remaining lines, values ahead:

| inhibition [%] | Structure (SMILES) |
| --- | --- |
| 96 | CC(C)(NC(=O)Nc1ccc(Cl)c([N+](=O)[O-])c1)c1cccc(-c2cccs2)c1 |
| 99 | CC(C)(NC(=O)Nc1ccc(Cl)c([N+](=O)[O-])c1)c1cccc(-c2ccco2)c1 |
| 95 | CCOc1ncccc1-c1cccc(C(C)(C)NC(=O)Nc2ccc(Cl)c([N+](=O)[O-])c2)c1 |
| 98 | CC(C)(NC(=O)Nc1ccc(Cl)c([N+](=O)[O-])c1)c1cccc(-c2cccnc2F)c1 |

These compounds were tested against T2, Inosine-5'-monophosphate dehydrogenase (Pseudomonas aeruginosa (strain ATCC 15692 / DSM 22644 / CIP 104116 / JCM14847 / LMG 12228 / 1C / PRS 101 / PAO1), UniProt Q9HXM5) (assay: Inhibition of Pseudomonas aeruginosa IMPDH extracted form Escherichia coli BL21 (DE3)pDIA17 assessed as formation of NADH). Conditions: read-out: I50.
T2 sequence (Q9HXM5 whole entry): T1 sequence (whole entry)

| Structure (SMILES) | pIC50 |
| --- | --- |
| CCOC(=O)n1ccc(-c2cccc(C(C)(C)NC(=O)Nc3ccc(Cl)c([N+](=O)[O-])c3)c2)n1 | 6.80 |
| CC(C)(NC(=O)Nc1ccc(Cl)c([N+](=O)[O-])c1)c1cccc(-c2nccs2)c1 | 6.96 |

Now from value to compound:

| pIC50 | Structure (SMILES) |
| --- | --- |
| 6.85 | CC(C)(NC(=O)Nc1ccc(Cl)c([N+](=O)[O-])c1)c1cccc(-c2cccs2)c1 |
| 6.59 | CC(C)(NC(=O)Nc1ccc(Cl)c([N+](=O)[O-])c1)c1cccc(-c2ccco2)c1 |
| 6.23 | CCOc1ncccc1-c1cccc(C(C)(C)NC(=O)Nc2ccc(Cl)c([N+](=O)[O-])c2)c1 |
| 6.62 | CC(C)(NC(=O)Nc1ccc(Cl)c([N+](=O)[O-])c1)c1cccc(-c2cccnc2F)c1 |
